Consider 1 compound from ChEMBL document CHEMBL1914440, “Discovery of potent, selective, and orally bioavailable alkynylphenoxyacetic acid CRTH2 (DP2) receptor antagonists for the treatment of allergic inflammatory diseases” (J Med Chem, 2011).

Molecules are shown by their SMILES. The source made the active and inactive calls. No cut-off for these calls is given here.

Test [1] has as its system Mus musculus. Nature of the test: Antiinflammatory activity in BALB/c mouse model assessed as inhibition of ovalbumin-induced eosinophil accumulation in bronchoalveolar lavage fluid at 1 mg/kg, ip administered 1 hr prior to and 7 hrs after ovalbumin challenge for 3 days measured 8 hrs after final dose by cell counting. It is filed as functional. Conditions: Lung, route intraperitoneal. The method in brief:
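BALB/c mice were immunised with ovalbumin ip on days 0 and 7, then challenged with aerosolised ovalbumin for 30 min on days 15, 16 and 17. Bronchoalveolar lavage was done 8 h after the last challenge. Total cells were counted by haemocytometer, and eosinophils by differential count on DiffQuik-stained cytospins. Results are given as % inhibition, mean ± SEM.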

Test [2] has as its system Mus musculus. Nature of the test: Antiinflammatory activity in BALB/c mouse contact hypersensitivity model assessed as inhibition of FITC-mediated ear swelling at 5 mg/kg, ip administered 1 hr prior to and 7 hrs after the FITC-challenge measured 24 hrs after final dose.

As usually defined, the inhibition in vivo is the relative decrease from the control value, in per cent. Regarding `C[C@@H]1C[C@H]2[C@@H]3CCC4=CC(=O)C=C[C@]4(C)[C@@]3(F)[C@@H](O)C[C@]2(C)[C@@]1(O)C(=O)CO` [DEXAMETHASONE], the inhibition in vivo at 1 mg/kg in test [1] is 90%. Moreover, the inhibition entry in test [2] is “Active”.
